Assay results as given in ChEMBL document CHEMBL1147453, “3,4-Dihydroquinazoline derivatives as novel selective T-type Ca2+ channel blockers” (Bioorg Med Chem Lett, 2004).

Tests used:
[1] = target: T1, Voltage-dependent T-type calcium channel subunit alpha-1G (Homo sapiens, UniProt O43497); assay: Concentration of the compounds required for inhibition of HEK293 cells (alpha1G T-type); format: functional, cell-based
[2] = target: T1, Voltage-dependent T-type calcium channel subunit alpha-1G; assay: In vitro inhibition of alpha-1G T-type [Ca2+] channels expressed in HEK293 cells at 10 uM; format: functional, cell-based
In short: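 Whole-cell patch clamp on HEK293 cells expressing α1G T-type Ca2+ channels, test compound at 10 µM. Percent inhibition of T-type current reported as mean ± SEM from repeated runs (n ≥ 3).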

[3] = target: Voltage-dependent T-type calcium channel subunit alpha-1H (Homo sapiens) (UniProt O95180); assay: In vitro inhibitory effect on alpha-1H T-type [Ca2+] channels expressed in Xenopus oocytes at 100 uM; format: functional, cell-based; conditions: Oocyte
In short: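 Preliminary screen at 100 µM on α1H T-type Ca2+ channels expressed in Xenopus oocytes, recorded by two-electrode voltage clamp. Output is percent inhibition of current.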

[4] = target: T1, Voltage-dependent T-type calcium channel subunit alpha-1G; assay: In vitro inhibition of alpha-1G T-type [Ca2+] channels expressed in HEK293 cells; format: functional, cell-based
In short: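 α1G T-type Ca2+ currents recorded in HEK293 cells by whole-cell patch clamp. IC50 is the molar concentration giving 50% inhibition of α1G current, obtained by fitting raw data to dose–response curves.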

[5] = Inhibition of LVA T-type [Ca2+] channels of major pelvic ganglion (MPG) neurons at 10 uM; format: functional
In short: (§1)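 Major pelvic ganglion (MPG) neurons, compound at 10 µM. Percent inhibition measured for both LVA (T-type) and HVA (N-type) Ca2+ currents, as part of an ion-channel selectivity screen that also covered Na+ channels.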

[6] = target: Voltage-dependent N-type calcium channel subunit alpha-1B (Homo sapiens) (UniProt Q00975); assay: Inhibition of HVA N-type [Ca2+] channels of major pelvic ganglion (MPG) neurons at 10 uM; format: functional; in short: as §1
Voltage-dependent N-type calcium channel subunit alpha-1B (Homo sapiens), sequence (Q00975 whole entry, looked up): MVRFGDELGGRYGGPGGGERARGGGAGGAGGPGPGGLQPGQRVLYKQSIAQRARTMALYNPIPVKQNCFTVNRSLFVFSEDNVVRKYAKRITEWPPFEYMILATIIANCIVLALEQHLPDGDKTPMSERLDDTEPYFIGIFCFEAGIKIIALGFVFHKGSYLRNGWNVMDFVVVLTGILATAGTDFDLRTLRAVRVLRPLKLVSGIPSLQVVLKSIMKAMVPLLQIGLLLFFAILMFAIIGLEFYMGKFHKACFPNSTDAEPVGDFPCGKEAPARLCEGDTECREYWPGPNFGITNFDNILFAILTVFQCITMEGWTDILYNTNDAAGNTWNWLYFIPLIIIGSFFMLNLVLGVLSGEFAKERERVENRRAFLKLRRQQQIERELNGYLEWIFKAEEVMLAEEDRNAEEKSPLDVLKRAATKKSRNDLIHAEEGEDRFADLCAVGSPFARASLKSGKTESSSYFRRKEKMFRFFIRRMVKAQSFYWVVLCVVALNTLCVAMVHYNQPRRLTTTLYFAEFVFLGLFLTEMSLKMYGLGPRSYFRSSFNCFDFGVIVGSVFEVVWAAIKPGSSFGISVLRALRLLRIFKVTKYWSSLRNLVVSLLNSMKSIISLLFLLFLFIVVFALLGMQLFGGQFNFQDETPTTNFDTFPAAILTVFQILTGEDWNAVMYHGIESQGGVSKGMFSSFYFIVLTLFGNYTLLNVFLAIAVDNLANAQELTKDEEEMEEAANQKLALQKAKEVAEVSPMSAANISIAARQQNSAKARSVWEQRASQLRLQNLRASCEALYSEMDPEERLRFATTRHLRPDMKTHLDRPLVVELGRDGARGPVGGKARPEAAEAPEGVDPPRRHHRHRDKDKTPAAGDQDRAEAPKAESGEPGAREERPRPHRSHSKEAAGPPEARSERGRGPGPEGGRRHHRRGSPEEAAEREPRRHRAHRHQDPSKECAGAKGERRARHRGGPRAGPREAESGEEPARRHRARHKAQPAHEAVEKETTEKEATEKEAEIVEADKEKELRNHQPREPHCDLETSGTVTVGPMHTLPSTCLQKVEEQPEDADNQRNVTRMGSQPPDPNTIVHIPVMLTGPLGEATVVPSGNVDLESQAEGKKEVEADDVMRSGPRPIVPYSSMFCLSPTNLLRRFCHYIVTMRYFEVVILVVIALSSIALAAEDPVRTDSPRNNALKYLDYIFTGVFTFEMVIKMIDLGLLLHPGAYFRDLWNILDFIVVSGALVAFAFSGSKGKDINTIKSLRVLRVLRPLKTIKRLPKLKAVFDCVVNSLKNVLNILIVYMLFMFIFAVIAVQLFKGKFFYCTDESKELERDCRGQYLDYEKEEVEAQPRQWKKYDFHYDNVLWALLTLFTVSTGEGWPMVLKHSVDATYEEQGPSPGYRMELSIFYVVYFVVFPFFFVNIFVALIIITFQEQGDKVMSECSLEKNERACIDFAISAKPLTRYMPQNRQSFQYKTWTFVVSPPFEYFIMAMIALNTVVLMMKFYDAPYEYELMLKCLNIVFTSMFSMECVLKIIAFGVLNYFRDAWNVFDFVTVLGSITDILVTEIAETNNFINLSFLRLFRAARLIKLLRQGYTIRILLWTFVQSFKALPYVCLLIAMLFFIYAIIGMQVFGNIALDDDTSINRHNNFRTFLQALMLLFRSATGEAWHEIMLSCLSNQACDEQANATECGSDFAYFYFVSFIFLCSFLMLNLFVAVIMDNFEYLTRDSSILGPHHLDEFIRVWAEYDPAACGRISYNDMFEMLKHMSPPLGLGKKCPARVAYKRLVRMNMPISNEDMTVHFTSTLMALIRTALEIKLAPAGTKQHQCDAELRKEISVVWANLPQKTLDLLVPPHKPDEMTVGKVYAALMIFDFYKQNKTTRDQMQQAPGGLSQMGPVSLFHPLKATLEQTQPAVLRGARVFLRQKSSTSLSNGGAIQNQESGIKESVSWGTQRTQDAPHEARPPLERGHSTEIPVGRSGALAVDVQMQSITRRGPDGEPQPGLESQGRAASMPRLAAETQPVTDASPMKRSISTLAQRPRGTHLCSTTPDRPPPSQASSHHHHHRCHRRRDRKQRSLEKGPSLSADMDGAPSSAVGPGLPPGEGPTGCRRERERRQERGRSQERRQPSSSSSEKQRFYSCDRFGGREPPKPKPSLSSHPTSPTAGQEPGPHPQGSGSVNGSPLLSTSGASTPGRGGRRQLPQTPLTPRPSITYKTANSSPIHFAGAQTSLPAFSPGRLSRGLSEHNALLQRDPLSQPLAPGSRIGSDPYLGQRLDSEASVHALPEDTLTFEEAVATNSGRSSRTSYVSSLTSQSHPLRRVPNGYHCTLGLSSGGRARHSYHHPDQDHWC

Voltage-dependent T-type calcium channel subunit alpha-1H (Homo sapiens), sequence (O95180 whole entry): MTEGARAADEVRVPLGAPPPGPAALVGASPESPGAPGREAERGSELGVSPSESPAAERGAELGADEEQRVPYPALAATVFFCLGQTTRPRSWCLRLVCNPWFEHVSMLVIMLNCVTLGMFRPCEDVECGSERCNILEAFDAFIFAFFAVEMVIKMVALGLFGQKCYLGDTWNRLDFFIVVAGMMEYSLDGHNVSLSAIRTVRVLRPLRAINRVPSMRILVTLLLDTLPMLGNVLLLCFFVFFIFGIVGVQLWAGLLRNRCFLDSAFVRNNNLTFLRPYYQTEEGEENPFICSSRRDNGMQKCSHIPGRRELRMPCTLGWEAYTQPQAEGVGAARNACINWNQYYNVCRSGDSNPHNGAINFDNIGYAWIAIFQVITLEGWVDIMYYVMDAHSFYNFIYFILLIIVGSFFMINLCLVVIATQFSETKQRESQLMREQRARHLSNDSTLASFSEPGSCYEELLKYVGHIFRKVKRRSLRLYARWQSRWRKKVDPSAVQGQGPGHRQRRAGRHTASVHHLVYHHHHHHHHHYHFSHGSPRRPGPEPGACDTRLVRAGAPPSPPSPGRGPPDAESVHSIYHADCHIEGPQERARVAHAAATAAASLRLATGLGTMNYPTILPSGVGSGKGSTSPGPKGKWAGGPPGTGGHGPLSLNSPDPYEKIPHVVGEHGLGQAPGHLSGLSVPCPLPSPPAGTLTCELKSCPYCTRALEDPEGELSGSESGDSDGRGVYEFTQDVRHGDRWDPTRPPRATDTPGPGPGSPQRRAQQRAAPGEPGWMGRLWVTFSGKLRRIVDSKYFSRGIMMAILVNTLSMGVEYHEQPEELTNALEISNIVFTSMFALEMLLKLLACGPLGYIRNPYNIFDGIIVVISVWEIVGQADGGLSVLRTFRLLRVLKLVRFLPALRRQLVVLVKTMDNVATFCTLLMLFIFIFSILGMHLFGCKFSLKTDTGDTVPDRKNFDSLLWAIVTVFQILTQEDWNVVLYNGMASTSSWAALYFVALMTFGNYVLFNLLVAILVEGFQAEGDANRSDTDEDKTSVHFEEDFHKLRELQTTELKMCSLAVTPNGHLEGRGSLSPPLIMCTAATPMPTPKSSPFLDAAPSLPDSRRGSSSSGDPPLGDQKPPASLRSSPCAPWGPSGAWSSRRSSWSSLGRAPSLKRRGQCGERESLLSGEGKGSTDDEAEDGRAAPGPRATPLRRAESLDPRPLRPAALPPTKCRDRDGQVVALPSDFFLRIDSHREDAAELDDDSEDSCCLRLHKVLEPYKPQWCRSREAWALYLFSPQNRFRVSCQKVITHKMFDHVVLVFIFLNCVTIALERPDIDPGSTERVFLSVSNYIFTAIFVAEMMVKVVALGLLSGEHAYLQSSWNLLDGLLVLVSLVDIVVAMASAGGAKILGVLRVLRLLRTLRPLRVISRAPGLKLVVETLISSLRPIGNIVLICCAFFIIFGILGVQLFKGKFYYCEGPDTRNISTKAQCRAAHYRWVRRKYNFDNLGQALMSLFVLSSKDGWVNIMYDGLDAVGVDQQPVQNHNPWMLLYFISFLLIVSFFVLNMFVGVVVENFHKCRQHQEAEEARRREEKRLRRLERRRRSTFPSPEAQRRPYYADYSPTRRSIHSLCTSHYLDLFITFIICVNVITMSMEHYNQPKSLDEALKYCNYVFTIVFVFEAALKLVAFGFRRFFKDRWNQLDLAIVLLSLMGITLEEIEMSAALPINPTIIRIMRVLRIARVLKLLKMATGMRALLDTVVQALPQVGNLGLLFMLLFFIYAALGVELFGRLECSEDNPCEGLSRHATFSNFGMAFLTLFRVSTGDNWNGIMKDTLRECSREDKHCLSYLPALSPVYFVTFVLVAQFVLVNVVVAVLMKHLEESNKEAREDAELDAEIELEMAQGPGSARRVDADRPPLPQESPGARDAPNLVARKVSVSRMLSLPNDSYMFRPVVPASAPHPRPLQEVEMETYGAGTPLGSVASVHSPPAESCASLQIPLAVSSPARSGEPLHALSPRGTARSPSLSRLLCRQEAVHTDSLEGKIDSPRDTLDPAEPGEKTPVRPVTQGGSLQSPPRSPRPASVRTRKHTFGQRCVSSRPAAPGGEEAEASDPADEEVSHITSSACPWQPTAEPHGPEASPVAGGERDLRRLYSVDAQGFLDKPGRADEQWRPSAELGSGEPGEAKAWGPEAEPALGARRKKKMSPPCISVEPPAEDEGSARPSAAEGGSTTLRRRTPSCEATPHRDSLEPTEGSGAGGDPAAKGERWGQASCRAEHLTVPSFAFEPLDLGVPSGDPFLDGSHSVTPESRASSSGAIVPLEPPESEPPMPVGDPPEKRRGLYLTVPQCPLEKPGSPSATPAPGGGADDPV

SMILES	IC50 [1]	inhibition [2]	inhibition [3]	further results
O=C(CC1c2ccccc2N=C(N2CCOCC2)N1c1ccccc1)NCc1ccccc1 (stereo unspecified)	21.6 µM	40.5%	63.8%	
COC(=O)CC1c2ccccc2N=C(N2CCN(C)CC2)N1c1ccccc1 (stereo unspecified)			15%	
CN1CCN(C2=Nc3ccccc3C(CC(=O)O)N2c2ccccc2)CC1 (stereo unspecified)			15%	
COC(=O)CC1c2ccccc2N=C(c2ccccc2)N1c1ccccc1 (stereo unspecified)	10.7 µM		51.5%	inhibition [4]: 50%
COC(=O)CC1c2ccccc2N=C(N2CCCCC2)N1c1ccccc1 (stereo unspecified)	27.7 µM	18.3%	11.5%	
O=C(CC1c2ccccc2N=C(N2CCCCC2)N1c1ccccc1)NCc1ccc([N+](=O)[O-])cc1 (stereo unspecified)	2.5 µM	92.3%	91.9%	inhibition at 10 µM [5]: 37.7%; inhibition [6]: 32.2%
O=C(CC1c2ccccc2N=C(N2CCCCC2)N1c1ccccc1)OCc1ccccc1 (stereo unspecified)			15.6%	
Cc1ccc(S(=O)(=O)Nc2ccc(CNC(=O)CC3c4ccccc4N=C(N4CCCCC4)N3c3ccccc3)cc2)cc1 (stereo unspecified)	0.25 µM	89.9%	84.7%	inhibition at 10 µM [5]: 29%; inhibition [6]: 38.7%
O=C(O)CC1c2ccccc2N=C(N2CCCCC2)N1c1ccccc1 (stereo unspecified)			8%	
COC(=O)CC1c2ccccc2N=C(N2CCCCC2)N1C(C)C (stereo unspecified)			8%	
O=C(O)CC1c2ccccc2N=C(N2CCOCC2)N1c1ccccc1 (stereo unspecified)			9%	
O=C(CC1c2ccccc2N=C(c2ccccc2)N1c1ccccc1)OCc1ccccc1 (stereo unspecified)			14.2%	
COC(=O)CC1c2ccccc2N=C(N2CCN(C)CC2)N1C1CCCCC1 (stereo unspecified)			3%	
Nc1ccc(CNC(=O)CC2c3ccccc3N=C(N3CCCCC3)N2c2ccccc2)cc1 (stereo unspecified)	14.4 µM	43.5%	66.8%	inhibition at 10 µM [5]: 4.7%; inhibition [6]: 18.4%
COCC(=O)O[C@]1(CCN(C)CCCc2nc3ccccc3[nH]2)CCc2cc(F)ccc2[C@@H]1C(C)C		95.9%	86%	
O=C(CC1c2ccccc2N=C(N2CCCCC2)N1c1ccccc1)NCc1ccc(NS(=O)(=O)c2ccc(F)cc2)cc1 (stereo unspecified)	0.2 µM	89%	80.5%	inhibition at 10 µM [5]: 49.6%; inhibition [6]: 50.8%
COC(=O)CC1c2ccccc2N=C(N2CCOCC2)N1C(C)C (stereo unspecified)			0%	
COC(=O)CC1c2ccccc2N=C(N2CCCCC2)N1C1CCCCC1 (stereo unspecified)			27%	
O=C(CC1c2ccccc2N=C(N2CCCCC2)N1c1ccccc1)NCc1ccccc1 (stereo unspecified)	0.9 µM	90.1%	77%	inhibition at 10 µM [5]: 76%; inhibition [6]: 12%
O=C(O)CC1c2ccccc2N=C(c2ccccc2)N1c1ccccc1 (stereo unspecified)			7.2%	
CN1CCN(C2=Nc3ccccc3C(CC(=O)NCc3ccccc3)N2c2ccccc2)CC1 (stereo unspecified)	35.8 µM	29%	70.3%	
COC(=O)CC1c2ccccc2N=C(N2CCN(C)CC2)N1C(C)C (stereo unspecified)			0%	
COC(=O)CC1c2ccccc2N=C(N2CCOCC2)N1c1ccccc1 (stereo unspecified)			14%	
CN1CCN(C2=Nc3ccccc3C(CC(=O)OCc3ccccc3)N2c2ccccc2)CC1 (stereo unspecified)			32.7%	
O=C(CC1c2ccccc2N=C(c2ccccc2)N1c1ccccc1)NCc1ccccc1 (stereo unspecified)			14.8%	
O=C(CC1c2ccccc2N=C(N2CCOCC2)N1c1ccccc1)OCc1ccccc1 (stereo unspecified)			20.9%	
COC(=O)CC1c2ccccc2N=C(N2CCOCC2)N1C1CCCCC1 (stereo unspecified)			12.2%	
